A short description of data set [1]: Inhibition of endoplasmic reticulum alpha-glucosidase in HEK293 cells infected with DENV assessed as reduction in viral infection. Format: cell-based. The following applies: Homo sapiens.
Data set [2] concerns Mus musculus. Put plainly: AUC(0 to infinity) in BALB/c mouse at 25 mg/kg, po administered as single dose by LC-MS/MS analysis. Format: ADME, organism-based. Also on record: dose 25 mg/kg, time infinity, route oral. The following applies: in vivo.
A short description of data set [3]: Inhibition of pig liver endoplasmic reticulum alpha glucosidase-2 using 4-methylumbelliferyl-alpha-D-glucoside as substrate measured after 60 mins by fluorescence analysis. Also on record: species or system Sus scrofa.
The subject of data set [4] is Liver. As to the kind of experiment: Half life in pooled human liver microsomes at 200 uM by LC-MS/MS analysis. The following applies: microsomes, 200 µM. Format: ADME, microsome. The procedure, abridged:
(§1)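 Prodrugs or parent incubated in pooled human or mouse liver microsomes for up to 60 min, with or without cofactor. Percent remaining and percent conversion to the parent were measured.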
In general terms: Liver microsomes are vesicles of endoplasmic reticulum, rich in cytochrome P450 enzymes.

Data set [5] in a line: Volume of distribution at steady state in BALB/c mouse at 5 mg/kg, iv as bolus administration by LC-MS/MS analysis. In kind it is ADME, organism-based. The following applies: in vivo, read-out: Vdss. The procedure, abridged: (§2)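 Male BALB/c mice dosed with the prodrugs or the parent orally (25 or 100 mg/kg) or intravenously (5 mg/kg). The parent compound was quantified in plasma and PK parameters were derived from it. The first sampling point was 5 min post-dose, and prodrugs were tracked up to 4 h.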

Data set [6] relates to Liver. Put plainly: Metabolic stability in pooled human liver microsomes assessed as parent compound remaining at 200 uM measured after 60 mins by LC-MS/MS analysis. Format: ADME, microsome. Particulars: microsomes, 1 h, 200 µM. The procedure, abridged: as §1
Data set [7] is described as follows: Half life in BALB/c mouse at 100 mg/kg, po administered as single dose by LC-MS/MS analysis. Format: ADME, organism-based. The following applies: in vivo. The procedure, abridged: as §2
The nature of data set [8]: Cmax in BALB/c mouse at 25 mg/kg, po administered as single dose by LC-MS/MS analysis. In kind it is ADME, organism-based. Details: dose 25 mg/kg, route oral. The following applies: in vivo. The procedure, abridged: as §2
A short description of data set [9]: Metabolic stability in human plasma assessed as parent compound remaining at 5 uM measured after 2 hrs by LC-MS/MS analysis. The following applies: read-out: Stability. Format: ADME, cell-free. The procedure, abridged:
(§3)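 Compounds incubated in human or mouse plasma for 2 h. Percent remaining and percent conversion to the parent were determined.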

The species entered for a further data set is Bos taurus. Put plainly: Inhibition of endoplasmic reticulum alpha-glucosidase in MDBK cells infected with Bovine Viral Diarrhea virus assessed as reduction in BVDV envelope glycoprotein E2 level at 3 to 100 uM by immunoblot analysis. In kind it is cell-based. The procedure, abridged:
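MDBK cells infected with BVDV, then treated with various concentrations of the compounds. Cell lysates were run on SDS-PAGE and immunoblotted for the E2 envelope glycoprotein, looking for a mobility shift and lower intensity, with β-actin as internal control.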
A general note: A western blot detects proteins with antibodies after separation by electrophoresis.

A short description of data set [10]: Metabolic stability in human intestinal S9 fraction assessed as parent compound level at 200 uM measured after 1 hr in presence or absence of NADPH by LC-MS/MS analysis. Format: ADME, Intestine. The following applies: read-out: Stability. The procedure, abridged:
(§4)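 Compounds incubated with intestinal S9 fraction for 1 h. Percent prodrug remaining and percent conversion to the parent were measured.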

Data set [11] relates to Mus musculus. As to the kind of experiment: AUC(0 to infinity) in BALB/c mouse at 5 mg/kg, iv as bolus administration by LC-MS/MS analysis. In kind it is ADME, organism-based. The following applies: in vivo. Also on record: dose 5 mg/kg, time infinity, route intravenous.
The nature of data set [12]: Stability in simulated intestinal fluid assessed as parent compound remaining at 5 uM measured after 4 hrs by LC-MS/MS analysis. The procedure, abridged:
(§5)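 Chemical stability assessed by incubation in simulated gastric fluid and simulated intestinal fluid; percent of compound remaining was measured.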

In data set [13] the test system is Liver. As to the kind of experiment: Half life in pooled mouse liver microsomes at 200 uM by LC-MS/MS analysis. Particulars: microsomes, 200 µM. Format: ADME, microsome. The procedure, abridged: as §1
Data set [14] concerns Liver. Put plainly: Metabolic stability in pooled mouse liver microsomes assessed as parent compound remaining at 200 uM measured after 60 mins by LC-MS/MS analysis. Format: ADME, microsome. Particulars: microsomes, 1 h, 200 µM. The procedure, abridged:
as §1

Data set [15] deals with Mus musculus. As to the kind of experiment: AUC(0 to infinity) in BALB/c mouse at 100 mg/kg, po administered as single dose by LC-MS/MS analysis. In kind it is ADME, organism-based. Details: dose 100 mg/kg, time infinity, route oral. The following applies: in vivo.
A short description of data set [16]: Metabolic stability in mouse plasma assessed as parent compound remaining at 5 uM measured after 2 hrs by LC-MS/MS analysis. The following applies: read-out: Stability. In kind it is ADME, cell-free. The procedure, abridged:
as §3

Data set [17] in a line: Metabolic stability in pooled mouse liver microsomes assessed as parent compound remaining at 200 uM measured after 60 mins in presence of NADPH and UDPGA by LC-MS/MS analysis. In kind it is ADME, microsome. The following applies: read-out: Stability. The procedure, abridged:
as §1

Data set [18] in a line: Metabolic stability in mouse intestinal S9 fraction assessed as parent compound level at 200 uM measured after 1 hr in presence or absence of NADPH by LC-MS/MS analysis. Format: ADME, Intestine. The following applies: read-out: Stability. The procedure, abridged: as §4
Data set [19] can be described thus: Inhibition of endoplasmic reticulum alpha-glucosidase in human Huh7.5 cells infected with DENV assessed as reduction in viral growth by measuring DENV RNA level by qRT-PCR method. Format: cell-based. The procedure, abridged: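 Huh7.5 cells infected with dengue virus and treated with a concentration series of the compounds (n = 4). DENV RNA was quantified by qRT-PCR and the EC50 was calculated.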
(In general: In qPCR the cycle at which signal appears reflects the starting amount.)

The nature of data set [20]: Tmax in BALB/c mouse at 25 mg/kg, po administered as single dose by LC-MS/MS analysis. In kind it is ADME, organism-based. The following applies: in vivo. The procedure, abridged:
as §2

Data set [21] in a line: Clearance in BALB/c mouse at 5 mg/kg, iv as bolus administration by LC-MS/MS analysis. Format: ADME, organism-based. The following applies: in vivo. The procedure, abridged: as §2
Data set [22] is described as follows: Inhibition of pig liver endoplasmic reticulum alpha glucosidase-1 using 4-methylumbelliferyl-alpha-D-glucoside as substrate measured after 90 mins by fluorescence analysis. Details: species or system Sus scrofa.
The nature of data set [23]: Half life in BALB/c mouse at 25 mg/kg, po administered as single dose by LC-MS/MS analysis. In kind it is ADME, organism-based. The following applies: in vivo. The procedure, abridged:
as §2

The nature of data set [24]: Half life in BALB/c mouse at 5 mg/kg, iv as bolus administration by LC-MS/MS analysis. Format: ADME, organism-based. The following applies: in vivo. The procedure, abridged:
as §2

Data set [25] can be described thus: Cmax in BALB/c mouse at 5 mg/kg, iv as bolus administration by LC-MS/MS analysis. Particulars: in vivo. Format: ADME, organism-based. Details: dose 5 mg/kg, route intravenous. The procedure, abridged:
as §2

Data set [26] is described as follows: Metabolic stability in pooled human liver microsomes assessed as parent compound remaining at 200 uM measured after 60 mins in presence of NADPH and UDPGA by LC-MS/MS analysis. Particulars: read-out: Stability. In kind it is ADME, microsome. The procedure, abridged: as §1
Data set [27] in a line: Cmax in BALB/c mouse at 100 mg/kg, po administered as single dose by LC-MS/MS analysis. The following applies: in vivo. In kind it is ADME, organism-based. Details: dose 100 mg/kg, route oral. The procedure, abridged: as §2
Data set [28] is described as follows: Tmax in BALB/c mouse at 100 mg/kg, po administered as single dose by LC-MS/MS analysis. Format: ADME, organism-based. The following applies: in vivo. The procedure, abridged: as §2
Data set [29] in a line: Stability in simulated gastric fluid assessed as parent compound remaining at 5 uM measured after 4 hrs by LC-MS/MS analysis. The procedure, abridged:
as §5

Molecules are shown by their SMILES. Active and inactive are the calls of the source. The calls are words filed in the database; no cut-off is given here.

Broadly, the EC50 is the concentration needed to bring the measured effect to its halfway point. Consider `CCC(O)(CC)CCCCCCN1C[C@H](O)[C@@H](O)[C@H](O)[C@H]1CO`, for which the EC50 in data set [1] was 2.2 µM.

Take `CCCCCCCCCN1C[C@H](O)[C@@H](O)[C@H](O)[C@H]1CO`: the EC50 in data set [1] was 7.1 µM.

As to `OC[C@@H]1[C@@H](O)[C@H](O)[C@@H](O)CN1CCCCCCOc1cc(F)ccc1F`, the EC50 in data set [1] stood at 0.5 µM.

For the molecule `OC[C@H]1NC[C@H](O)[C@@H](O)[C@@H]1O` [DUVOGLUSTAT], in data set [1], the EC50 is 364 µM.

Turning to `CCCCN1C[C@H](O)[C@@H](O)[C@H](O)[C@H]1CO` [MIGLUSTAT], in [1], the EC50 is 56.4 µM.

For orientation: IC50 means the concentration that inhibits the measured activity by half. High values mean weaker potency, low ones greater potency. Usually half-life stands for how long it takes for the measured level to halve. Higher therefore signals slow decline. A word on the Cmax: it is the peak of the concentration-time curve. What is called Tmax is the time at which the peak concentration occurs. The clearance is a measure of how efficiently the substance is removed, as volume per time. A low value points to inefficient removal. Turning to `CC(C)(C)NC(=O)N(CCCCCCN1C[C@H](O)[C@@H](O)[C@H](O)[C@H]1CO)C1CCCCC1`, the AUC in the data set with Mus musculus [2] amounted to 150 ng·mL·h; in the data set with Mus musculus [11], 1191 ng·mL·h; in the data set on Mus musculus [15] it was 996 ng·mL·h. In addition, the figures for the IC50 in data set [3] and in data set [22] were 27.8 µM and 0.81 µM, respectively. Further, the t1/2 with Liver [4] came out at 1.73 h; in the data set on Liver [13], 1.57 h. In [5], the Vd amounted to 2.13 L/kg. Also, the Stability in the data set on Liver [6] is 99%; in data set [12], 114%; in the data set with Liver [14], 96%; in data set [29], 109%. The half-life in [7] was 5.46 h; in [23], 5.19 h; in [24], 0.98 h. Also, the Cmax in data set [8] is 184 ng/mL; in data set [25], 2840 ng/mL; in data set [27] it was 915 ng/mL. Besides, the values for the remaining at 2 h, 5 µM in data set [9] and in [16] were 109% and 93%, respectively. Moreover, the inhibition result in the data set filed under Bos taurus was “Active”. Further, the remaining at 1 h, 200 µM was 76 to 95% in [10], 63% in data set [17], 76 to 95% in data set [18] and 68% in data set [26]. Also, the EC50 in data set [1] worked out at 1.2 µM; in [19] it was 4.1 µM. Further, the Tmax is 0.25 h in [20] and 0.5 h in data set [28]. The clearance in data set [21] was 70 mL/min/kg.

The values above are taken from ChEMBL document CHEMBL4041548, “Ester Prodrugs of IHVR-19029 with Enhanced Oral Exposure and Prevention of Gastrointestinal Glucosidase Interaction” (ACS Med Chem Lett, 2017).
